Activity calls are given as the source filed them. The rule behind the calls is not given here.
Legend:
MGC-803 [1] = experiment: Induction of apoptosis in human MGC-803 cells assessed as upregulation of t-Bid at 20 to 60 nM incubated for 48 hrs by Western blot analysis; format: functional, cell-based; settings: dose 20-60 nM
Procedure, shortened: (§1)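 Western blot on MGC-803 and SGC-7901 cells given 20, 40 and 60 nM compound or DMSO for 48 h. Denatured lysates were run on SDS-PAGE and transferred to PVDF, then probed with primary and secondary antibodies to detect apoptosis-related proteins.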

MGC-803 [2] = experiment: Induction of apoptosis in human MGC-803 cells assessed as upregulation of Noxa at 20 to 60 nM incubated for 48 hrs by Western blot analysis; format: functional, cell-based; settings: dose 20-60 nM; procedure, shortened: as §1
MGC-803 [3] = experiment: Activation of Hippo signaling pathway in human […] cells assessed as downregulation of TEAD at 20 to 60 nM incubated for 48 hrs by Western blot analysis; format: cell-based; settings: filed as activator, dose 20-60 nM
Procedure, shortened: (§2)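 Western blot on gastric cancer cells exposed to compound or DMSO at 20, 40 and 60 nM for 48 h. Cells were lysed, then the denatured lysates were separated by SDS-PAGE and transferred to PVDF. Membranes were blocked and probed with primary and then secondary antibodies. Hippo pathway proteins were detected.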

MGC-803 [4] = experiment: Induction of apoptosis in human MGC-803 cells assessed as early apoptotic cells at 20 nM incubated for 48 hrs by annexin V-FITC and PI staining based flow cytometry analysis (reference value: 2.9 %); format: functional
SGC-7901 [5] = experiment: Induction of apoptosis in human SGC-7901 cells assessed as upregulation of Bax at 20 to 60 nM incubated for 48 hrs by Western blot analysis; format: functional, cell-based; settings: dose 20-60 nM
Procedure, shortened: (§3)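 Cells grown in RPMI-1640 with 10% FBS, penicillin/streptomycin at 37 °C, 5% CO2. Exposure to 20, 40 or 60 nM for 48 h alongside DMSO control. Lysates denatured, resolved by SDS-PAGE, transferred to PVDF, blocked, then probed with primary and secondary antibodies.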

[6] = Inhibition of pig brain tubulin polymerization in presence of GTP by spectrophotometric method; parameters: species or system Sus scrofa
Procedure, shortened: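 Tubulin purified from pig brain by three temperature-dependent assembly/disassembly cycles in PIPES pH 6.5 (100 mM), 1.0 mM MgSO4, 2.0 mM EGTA, 1.0 mM GTP, 1.0 mM 2-mercaptoethanol, then phosphocellulose chromatography. Protein mixed with compound in PEM buffer with 1 mM GTP and 5% glycerol.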

SGC-7901 [7] = experiment: Induction of cell cycle arrest in human SGC-7901 cells assessed as increase in G2/M phase accumulation incubated for 24 hrs by PI staining based flow cytometry analysis; format: functional; settings: dose 20-60 nM
Procedure, shortened: (§4)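 Cells in RPMI-1640/10% FBS at 37 °C, 5% CO2, exposed to 20, 40 and 60 nM for 24 h before flow cytometric cell-cycle distribution analysis.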

SGC-7901 [8] = experiment: Activation of Hippo signaling pathway in human SGC-7901 cells assessed as downregulation of YAP at 20 to 60 nM incubated for 48 hrs by Western blot analysis; format: cell-based; settings: filed as activator, dose 20-60 nM; procedure, shortened: as §2
MGC-803 [9] = experiment: Inhibition of tubulin polymerization in human MGC-803 cells assessed as increase in multiple nucleus formation at 20 to 60 nmol/L by DAPI staining based microscopic analysis; format: cell-based; settings: dose 20-60 nmol/L
Procedure, shortened: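 Cells cultured in RPMI-1640 with 10% FBS at 37 °C, 5% CO2, treated 48 h with 20, 40 and 60 nM; stained for β-tubulin (green) and nuclei (blue) and examined by microscopy.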

MGC-803 [10] = experiment: Inhibition of colony formation in human MGC-803 cells at 20 to 60 nM incubated for 7 days by crystal violet staining based assay; format: functional, cell-based; settings: dose 20-60 nM, time 7.0 day
Procedure, shortened: (§5)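 Cells maintained in RPMI-1640 with 10% FBS at 37 °C, 5% CO2; incubated with 20, 40 and 60 nM for 7 days before colony counting.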

SGC-7901 [11] = experiment: Induction of apoptosis in human SGC-7901 cells assessed as early apoptotic cells at 60 nM incubated for 48 hrs by annexin V-FITC and PI staining based flow cytometry analysis (reference value: 1.4 %); format: functional
MGC-803 [12] = experiment: Induction of apoptosis in human MGC-803 cells assessed as downregulation of Bcl-xl at 20 to 60 nM incubated for 48 hrs by Western blot analysis; format: functional, cell-based; settings: dose 20-60 nM; procedure, shortened: as §1
MGC-803 [13] = experiment: Induction of apoptosis in human MGC-803 cells assessed as upregulation of FADD at 20 to 60 nM incubated for 48 hrs by Western blot analysis; format: functional, cell-based; settings: dose 20-60 nM; procedure, shortened: as §1
SGC-7901 [14] = experiment: Induction of apoptosis in human SGC-7901 cells assessed as late apoptotic cells at 20 nM incubated for 48 hrs by annexin V-FITC and PI staining based flow cytometry analysis (reference value: 2.4 %); format: functional
SGC-7901 [15] = experiment: Activation of Hippo signaling pathway in human SGC-7901 cells assessed as increase in LATS phosphorylation at 20 to 60 nM incubated for 48 hrs by Western blot analysis; format: cell-based; settings: filed as activator, dose 20-60 nM; procedure, shortened: as §2
SGC-7901 [16] = experiment: Induction of apoptosis in human SGC-7901 cells assessed as downregulation of Mcl-1 at 20 to 60 nM incubated for 48 hrs by Western blot analysis; format: functional, cell-based; settings: dose 20-60 nM; procedure, shortened: as §1
MGC-803 [17] = experiment: Induction of apoptosis in human MGC-803 cells assessed as late apoptotic cells at 40 nM incubated for 48 hrs by annexin V-FITC and PI staining based flow cytometry analysis (reference value: 4.1 %); format: functional
SGC-7901 [18] = experiment: Activation of Hippo signaling pathway in human SGC-7901 cells assessed as decrease in Bcl-2 expression incubated for 48 hrs by Western blot analysis; format: cell-based; settings: filed as activator, dose 20-60 nM; procedure, shortened: as §2
MGC-803 [19] = experiment: Induction of cell cycle arrest in human MGC-803 cells assessed as downregulation of Cyclin B1 at 20 to 60 nM incubated for 48 hrs by Western blot analysis; format: functional, cell-based; settings: dose 20-60 nM; procedure, shortened: as §3
SGC-7901 [20] = experiment: Induction of apoptosis in human SGC-7901 cells assessed as late apoptotic cells at 40 nM incubated for 48 hrs by annexin V-FITC and PI staining based flow cytometry analysis (reference value: 2.4 %); format: functional
MGC-803 [21] = experiment: Induction of apoptosis in human MGC-803 cells assessed as upregulation of Bak at 20 to 60 nM incubated for 48 hrs by Western blot analysis; format: functional, cell-based; settings: dose 20-60 nM; procedure, shortened: as §1
SGC-7901 [22] = experiment: Inhibition of colony formation in human SGC-7901 cells at 20 to 60 nM incubated for 7 days by crystal violet staining based assay; format: functional, cell-based; settings: dose 20-60 nM, time 7.0 day; procedure, shortened: as §5
SGC-7901 [23] = experiment: Induction of apoptosis in human SGC-7901 cells assessed as upregulation of t-Bid at 20 to 60 nM incubated for 48 hrs by Western blot analysis; format: functional, cell-based; settings: dose 20-60 nM; procedure, shortened: as §3
MGC-803 [24] = experiment: Activation of Hippo signaling pathway in human […] cells assessed as increase in LATS phosphorylation at 20 to 60 nM incubated for 48 hrs by Western blot analysis; format: cell-based; settings: filed as activator, dose 20-60 nM; procedure, shortened: as §2
SGC-7901 [25] = experiment: Displacement of EBI from beta-tubulin in human SGC-7901 cells assessed as reduction in tubulin adduct formation incubated for 2 hrs followed by EBI addition and measured after 2 hrs by Western blot analysis; format: cell-based; settings: dose 0.25-2.5 µM, time 4.0 hrs
Procedure, shortened: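 EBI competition assay. […] EBI was then added at […] as printed for another 2 h. Harvested cells were immunoblotted with anti-β-tubulin antibody to detect β-tubulin and the alkylated β-tubulin adduct.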

MGC-803 [26] = experiment: Induction of apoptosis in human MGC-803 cells assessed as downregulation of XIAP at 20 to 60 nM incubated for 48 hrs by Western blot analysis; format: functional, cell-based; settings: dose 20-60 nM; procedure, shortened: as §1
MGC-803 [27] = experiment: Induction of cell cycle arrest in human MGC-803 cells assessed as increase in G2/M phase accumulation incubated for 24 hrs by PI staining based flow cytometry analysis; format: functional; settings: dose 20-60 nM; procedure, shortened: as §4

## COc1ccc(CN(C(=O)CSc2nc3ccccc3s2)c2cc(OC)c(OC)c(OC)c2)cc1O
MGC-803 [1]
  Activity: Active
MGC-803 [2]
  Activity: Active
MGC-803 [3]
  Activity: Active
MGC-803 [4]
  Activity: 4.4%
SGC-7901 [5]
  Activity: Active
[6]
  IC50: 1900 nM
SGC-7901 [7]
  Activity: Dose-dependent effect
SGC-7901 [8]
  Activity: Active
MGC-803 [9]
  Activity: Active
MGC-803 [10]
  Activity: Active
SGC-7901 [11]
  Activity: 19.1%
MGC-803 [12]
  Activity: Active
MGC-803 [13]
  Activity: Active
SGC-7901 [14]
  Activity: 4.2%
SGC-7901 [15]
  Activity: Active
SGC-7901 [16]
  Activity: Active
MGC-803 [17]
  Activity: 10.1%
SGC-7901 [18]
  Activity: Dose-dependent effect
MGC-803 [19]
  Activity: Active
SGC-7901 [20]
  Activity: 6.8%
MGC-803 [21]
  Activity: Active
SGC-7901 [22]
  Activity: Active
SGC-7901 [23]
  Activity: Active
MGC-803 [24]
  Activity: Active
SGC-7901 [25]
  inhibition: Dose-dependent effect
MGC-803 [26]
  Activity: Active
MGC-803 [27]
  Activity: Dose-dependent effect
